Drawing on ChEMBL document CHEMBL2010720, “Synthesis and evaluation of ursolic acid derivatives as potent cytotoxic agents” (Bioorg Med Chem Lett, 2012), this text covers Activity, viability and IC50 for twelve compounds.

In assay [1] the test system is AGS. The experiment in a line: Induction of apoptosis in human AGS cells assessed as late apoptotic cells at 5 uM after 24 hrs by annexin-V/PI staining-based flow cytometric analysis (reference value: 2.5%). Format: functional.
Assay [2] deals with AGS. In words: Induction of apoptosis in human AGS cells assessed as late apoptotic cells at 20 uM after 24 hrs by annexin-V/PI staining-based flow cytometric analysis (reference value: 2.5%). Type of assay: functional.
In assay [3] the test system is AGS. The experiment in a line: Cell cycle arrest in human AGS cells assessed as accumulation at G2/M phase cells at 10 uM after 48 hrs by flow cytometry (reference value: 35.37 +/- 3.73%). Format: functional.
Assay [4] concerns AGS. The experiment in a line: Induction of apoptosis in human AGS cells assessed as viable cells at 10 uM after 24 hrs by annexin-V/PI staining-based flow cytometric analysis (reference value: 95.5%). Type of assay: functional. The conditions noted are these: read-out: Activity.
Assay [5] has as its system AGS. In words: Cell cycle arrest in human AGS cells assessed as accumulation at sub-G0/G1 phase cells at 10 uM after 48 hrs by flow cytometry (reference value: 1.56 +/- 0.20%). Type of assay: functional.
The subject of assay [6] is AGS. In words: Induction of apoptosis in human AGS cells assessed as late apoptotic cells at 10 uM after 24 hrs by annexin-V/PI staining-based flow cytometric analysis (reference value: 2.5%). Type of assay: functional.
Assay [7] concerns AGS. The experiment in a line: Induction of apoptosis in human AGS cells assessed as viable cells at 5 uM after 24 hrs by annexin-V/PI staining-based flow cytometric analysis (reference value: 95.5%). The conditions noted are these: read-out: Activity. Type of assay: functional.
For assay [8], the system named is AGS. In words: Induction of apoptosis in human AGS cells assessed as necrotic cells at 20 uM after 24 hrs by annexin-V/PI staining-based flow cytometric analysis (reference value: 0.1%). Format: functional.
For assay [9], the system named is AGS. The experiment in a line: Induction of apoptosis in human AGS cells assessed as necrotic cells at 10 uM after 24 hrs by annexin-V/PI staining-based flow cytometric analysis (reference value: 0.1%). Format: functional.
The test system of assay [10] is AGS. In words: Cell cycle arrest in human AGS cells assessed as accumulation at S phase cells at 10 uM after 48 hrs by flow cytometry (reference value: 36.56 +/- 0.36%). Format: functional.
For the next assay, the system named is HepG2. In words: Cytotoxicity against human HepG2 cells after 48 hrs by MTT assay. Type of assay: functional, cell-based. As to conditions: HepG2, 48 h. An outline of the steps: (§1)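 Cells seeded at 1×10^4 per well and treated 24 h later for 48 h at 10, 20, 40, 60, 80 and 100 µM, each in six wells. Compounds came from 20 mM DMSO stocks diluted in medium; the vehicle control matched the DMSO of the top dose. MTT was added for 4 h, formazan dissolved in DMSO and read at 570 nm. IC50 was taken as the concentration giving 50% growth inhibition.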

Assay [11] concerns AGS. The experiment in a line: Cytotoxicity against human AGS cells after 48 hrs by MTT assay. Format: functional, cell-based. The method in brief: as §1
The test system of assay [12] is AGS. The experiment in a line: Cell cycle arrest in human AGS cells assessed as accumulation at G0/G1 phase cells at 10 uM after 48 hrs by flow cytometry (reference value: 28.07 +/- 3.52%). Type of assay: functional.
Assay [13] deals with AGS. In words: Induction of apoptosis in human AGS cells assessed as early apoptotic cells at 20 uM after 24 hrs by annexin-V/PI staining-based flow cytometric analysis (reference value: 1.9%). Format: functional.
Assay [14] has as its system AGS. In words: Induction of apoptosis in human AGS cells assessed as necrotic cells at 5 uM after 24 hrs by annexin-V/PI staining-based flow cytometric analysis (reference value: 0.1%). Type of assay: functional.
Assay [15] relates to AGS. In words: Induction of apoptosis in human AGS cells assessed as early apoptotic cells at 10 uM after 24 hrs by annexin-V/PI staining-based flow cytometric analysis (reference value: 1.9%). Format: functional.
The next assay concerns HT-29. In words: Cytotoxicity against human HT-29 cells after 48 hrs by MTT assay. Format: functional, cell-based. As to conditions: HT-29, 48 h. The method in brief: as §1
Assay [16] deals with AGS. In words: Induction of apoptosis in human AGS cells assessed as early apoptotic cells at 5 uM after 24 hrs by annexin-V/PI staining-based flow cytometric analysis (reference value: 1.9%). Format: functional.
Assay [17] relates to AGS. In words: Induction of apoptosis in human AGS cells assessed as viable cells at 20 uM after 24 hrs by annexin-V/PI staining-based flow cytometric analysis (reference value: 95.5%). Format: functional. The conditions noted are these: read-out: Activity.
In a further assay the test system is PC-3. In words: Cytotoxicity against human PC3 cells after 48 hrs by MTT assay. Format: functional, cell-based. The conditions noted are these: PC-3, 48 h. The method in brief: as §1
Assay [18] relates to AGS. In words: Cell cycle arrest in human AGS cells assessed as accumulation at S phase cells at 20.6 uM after 48 hrs by flow cytometry (reference value: 36.56 +/- 0.36%). Type of assay: functional.
Assay [19] relates to AGS. The experiment in a line: Cell cycle arrest in human AGS cells assessed as accumulation at G2/M phase cells at 20.6 uM after 48 hrs by flow cytometry (reference value: 35.37 +/- 3.73%). Format: functional.
The test system of assay [20] is AGS. The experiment in a line: Cell cycle arrest in human AGS cells assessed as accumulation at sub-G0/G1 phase at 20.6 uM after 48 hrs by flow cytometry (reference value: 1.56 +/- 0.20%). Format: functional.
The subject of assay [21] is AGS. The experiment in a line: Cell cycle arrest in human AGS cells assessed as accumulation at G0/G1 phase cells at 20.6 uM after 48 hrs by flow cytometry (reference value: 28.07 +/- 3.52%). Type of assay: functional.

SMILES strings stand for the structures. Bounds are passed on as bounds.

`C[C@H]1[C@H](C)CC[C@]2(C(=O)NCCN)CC[C@]3(C)C(=CC[C@@H]4[C@@]5(C)CC[C@H](O)C(C)(C)[C@@H]5CC[C@]43C)[C@H]12`: the Activity with AGS [1] is reported as 6.1%; in the assay on AGS [2] it was 17.2%; with AGS [3], 2.51%; in the assay with AGS [5], 92.64%; with AGS [6], 11.8%; in the assay on AGS [8], 0.5%. The Activity with AGS [9] was found to be 0.7%; in the assay with AGS [10] it was 66.66%; with AGS [12], 30.83%; in the assay on AGS [13] it was 68.6%; in the assay on AGS [14] it was 0.2%; with AGS [15], 27.7%. Besides, the Activity in the assay with AGS [16] turned out to be 8.9%. For the same compound, in the assay on AGS [4], the viability at 10 µM stood at 59.9%. For the same compound, the viability at 5 µM with AGS [7] was 84.7%. In addition, the IC50 was 21.3 µM in the assay with HepG2, 11.4 µM in the assay with AGS [11], 14.3 µM with HT-29 and below 10 µM with PC-3. For the same compound, the viability at 20 µM in the assay on AGS [17] stood at 13.7%.
For the compound `CC(=O)O[C@H]1CC[C@]2(C)[C@H]3CC=C4[C@@H]5[C@@H](C)[C@H](C)CC[C@]5(C(=O)NCCNC(=O)[C@@H](N)Cc5ccccc5)CC[C@@]4(C)[C@]3(C)CC[C@H]2C1(C)C`, the Activity in the assay on AGS [3] is on record as 35.31%; in the assay with AGS [5] it was 87.64%; with AGS [10], 2.06%; in the assay on AGS [12], 63.49%. In addition, the IC50 in the assay on HepG2, with AGS [11], in the assay on HT-29 and in the assay on PC-3 was below 10 µM in each case.
On to `CC(=O)O[C@H]1C(=O)[C@@]2(C)[C@H]([C@H](OC(=O)c3ccccc3)[C@]3(O)C[C@H](OC(=O)[C@H](O)[C@@H](NC(=O)c4ccccc4)c4ccccc4)C(C)=C1C3(C)C)[C@]1(OC(C)=O)CO[C@@H]1C[C@@H]2O` [PACLITAXEL], for which the Activity with AGS [3] was found to be 86.18%; in the assay with AGS [5], 70.41%; in the assay with AGS [10] it was 7.9%; in the assay with AGS [12] it was 5.92%. Moreover, the IC50 in the assay with HepG2 is 30.7 µM; with AGS [11], below 10 µM; in the assay on HT-29 it was below 10 µM; in the assay with PC-3, 57.2 µM.
As for `C[C@H]1[C@H](C)CC[C@]2(C(=O)NC(CC(=O)O)C(=O)O)CC[C@]3(C)C(=CC[C@@H]4[C@@]5(C)CC[C@H](O)C(C)(C)[C@@H]5CC[C@]43C)[C@H]12` (stereo not given in full), the IC50 with HepG2, in the assay with AGS [11], in the assay on HT-29 and in the assay with PC-3 was above 100 µM each time.
With `CC(=O)O[C@H]1CC[C@]2(C)[C@H]3CC=C4[C@@H]5[C@@H](C)[C@H](C)CC[C@]5(C(=O)NCCN)CC[C@@]4(C)[C@]3(C)CC[C@H]2C1(C)C`, the Activity in the assay with AGS [3] is 46.72%; in the assay on AGS [5] it was 88.3%; in the assay on AGS [10], 1.42%; in the assay on AGS [12] it was 51.86%. The IC50 in the assay on HepG2 was 12.4 µM; in the assay on AGS [11], below 10 µM; with HT-29, below 10 µM; in the assay with PC-3, below 10 µM.
Regarding `C[C@H]1[C@H](C)CC[C@]2(C(=O)NCCNC(=O)[C@@H](N)Cc3ccccc3)CC[C@]3(C)C(=CC[C@@H]4[C@@]5(C)CC[C@H](O)C(C)(C)[C@@H]5CC[C@]43C)[C@H]12`, the Activity in the assay on AGS [3] is listed as 45.59%; in the assay on AGS [5], 47.73%; in the assay on AGS [10], 11.79%; in the assay on AGS [12], 42.62%. In addition, the concentration for half-maximal inhibition (IC50) in the assay on AGS [11] and in the assay on PC-3 was below 10 µM each time.
Turning to `CC(=O)O[C@H]1CC[C@]2(C)[C@H]3CC=C4[C@@H]5[C@@H](C)[C@H](C)CC[C@]5(C(=O)NCCNC(=O)CN)CC[C@@]4(C)[C@]3(C)CC[C@H]2C1(C)C`, the Activity worked out at 37.66% in the assay with AGS [3], 75.45% in the assay on AGS [5], 25.37% in the assay on AGS [10] and 36.97% in the assay with AGS [12]. Besides, the IC50 in the assay on HepG2 was 15.5 µM; with AGS [11] it was below 10 µM; in the assay with HT-29, 20.2 µM; with PC-3, 14.3 µM.
Turning to `C[C@H]1[C@H](C)CC[C@]2(C(=O)NC(CCC(=O)O)C(=O)O)CC[C@]3(C)C(=CC[C@@H]4[C@@]5(C)CC[C@H](O)C(C)(C)[C@@H]5CC[C@]43C)[C@H]12` (stereo not given in full), the IC50 in the assay on HepG2, with AGS [11], in the assay on HT-29 and with PC-3 was above 100 µM each time.
Regarding `C[C@H]1[C@H](C)CC[C@]2(C(=O)O)CC[C@]3(C)C(=CC[C@@H]4[C@@]5(C)CC[C@H](O)C(C)(C)[C@@H]5CC[C@]43C)[C@H]12` [URSOLIC ACID], the Activity in the assay on AGS [18] is listed as 14.64%; in the assay with AGS [19] it was 52.16%; in the assay with AGS [20], 86.53%; in the assay with AGS [21], 33.2%. In addition, the IC50 in the assay with HepG2 worked out at 53.4 µM; with AGS [11], 20.6 µM; in the assay with HT-29 it was 25.3 µM; with PC-3, 22.3 µM.
As for `C[C@H]1[C@H](C)CC[C@]2(C(=O)NCCNC(=O)CN)CC[C@]3(C)C(=CC[C@@H]4[C@@]5(C)CC[C@H](O)C(C)(C)[C@@H]5CC[C@]43C)[C@H]12`, the Activity with AGS [3] is recorded as 71.45%; in the assay on AGS [5], 44.69%; in the assay with AGS [10], 11.23%; in the assay with AGS [12], 17.72%. The figures for the IC50 in the assay on AGS [11] and in the assay with PC-3 were 10.2 µM and 19.6 µM, respectively.
With `CSCC[C@H](N)C(=O)NCCNC(=O)[C@]12CC[C@@H](C)[C@H](C)[C@H]1C1=CC[C@@H]3[C@@]4(C)CC[C@H](O)C(C)(C)[C@@H]4CC[C@@]3(C)[C@]1(C)CC2`, the Activity in the assay on AGS [3] worked out at 68.65%; in the assay on AGS [5] it was 50.03%; with AGS [10] it was 18.46%; in the assay with AGS [12] it was 12.9%. The IC50 with HepG2 is 16 µM; with AGS [11], below 10 µM; in the assay with PC-3, below 10 µM.
`CSCC[C@H](N)C(=O)NCCNC(=O)[C@]12CC[C@@H](C)[C@H](C)[C@H]1C1=CC[C@@H]3[C@@]4(C)CC[C@H](OC(C)=O)C(C)(C)[C@@H]4CC[C@@]3(C)[C@]1(C)CC2`: the Activity in the assay with AGS [3] was determined as 45.03%; in the assay with AGS [5], 82.38%; in the assay with AGS [10] it was 0%; in the assay on AGS [12], 54.97%. The IC50 with HepG2, in the assay on AGS [11], in the assay on HT-29 and in the assay on PC-3 was below 10 µM throughout.
